Reference: ChEMBL document CHEMBL2157866, “Virtual screening and computational optimization for the discovery of covalent prolyl oligopeptidase inhibitors with activity in human cells” (J Med Chem, 2012)

Key:
[1] = substrate: Cc1cc(=O)oc2cc(NC(=O)[C@@H]3CCCN3C(=O)CNC(=O)OCc3ccccc3)ccc12; assay: Activity of POP in human LNZ308 cell extracts incubated for 30 mins by fluorimetric assay
Procedure, shortened: (§1)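 Confluent cell monolayers lysed in PBS with 0.1% Triton X-100. Increasing Z-Gly-Pro-AMC concentrations added; fluorescence increase (ex/em 360/460 nm) recorded for 30 min at 37 °C. KM read graphically from a double-reciprocal Michaelis–Menten plot.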

[2] = substrate: Cc1cc(=O)oc2cc(NC(=O)[C@@H]3CCCN3C(=O)CNC(=O)OCc3ccccc3)ccc12; assay: Activity of POP in human LN229 cell extracts incubated for 30 mins by fluorimetric assay; procedure, shortened: as §1
[3] = substrate: Cc1cc(=O)oc2cc(NC(=O)[C@@H]3CCCN3C(=O)CNC(=O)OCc3ccccc3)ccc12; assay: Activity of human recombinant POP incubated for 30 mins by fluorimetric assay
Procedure, shortened: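 Recombinant human POP/PREP stock diluted in PBS containing 1 mg/mL BSA. Increasing Z-Gly-Pro-AMC concentrations added; fluorescence (ex/em 360/460 nm) followed for 30 min at 37 °C. KM determined graphically from a double-reciprocal Michaelis–Menten plot.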

[4] = substrate: Cc1cc(=O)oc2cc(NC(=O)[C@@H]3CCCN3C(=O)CNC(=O)OCc3ccccc3)ccc12; assay: Activity of POP in human LN18 cell extracts incubated for 30 mins by fluorimetric assay; procedure, shortened: as §1
[5] = substrate: Cc1cc(=O)oc2cc(NC(=O)[C@@H]3CCCN3C(=O)CNC(=O)OCc3ccccc3)ccc12; assay: Activity of POP in human HCEC cell extracts incubated for 30 mins by fluorimetric assay; procedure, shortened: as §1

B1: Prolyl endopeptidase (Homo sapiens), P48147 (protein)
chain: MLSLQYPDVYRDETAVQDYHGHKICDPYAWLEDPDSEQTKAFVEAQNKITVPFLEQCPIRGLYKERMTELYDYPKYSCHFKKGKRYFYFYNTGLQNQRVLYVQDSLEGEARVFLDPNILSDDGTVALRGYAFSEDGEYFAYGLSASGSDWVTIKFMKVDGAKELPDVLERVKFSCMAWTHDGKGMFYNSYPQQDGKSDGTETSTNLHQKLYYHVLGTDQSEDILCAEFPDEPKWMGGAELSDDGRYVLLSIREGCDPVNRLWYCDLQQESSGIAGILKWVKLIDNFEGEYDYVTNEGTVFTFKTNRQSPNYRVINIDFRDPEESKWKVLVPEHEKDVLEWIACVRSNFLVLCYLHDVKNILQLHDLTTGALLKTFPLDVGSIVGYSGQKKDTEIFYQFTSFLSPGIIYHCDLTKEELEPRVFREVTVKGIDASDYQTVQIFYPSKDGTKIPMFIVHKKGIKLDGSHPAFLYGYGGFNISITPNYSVSRLIFVRHMGGILAVANIRGGGEYGETWHKGGILANKQNCFDDFQCAAEYLIKEGYTSPKRLTINGGSNGGLLVAACANQRPDLFGCVIAQVGVMDMLKFHKYTIGHAWTTDYGCSDSKQHFEWLVKYSPLHNVKLPEADDIQYPSMLLLTADHDDRVVPLHSLKFIATLQYIVGRSRKQSNPLLIHVDTKAGHGAGKPTAKVIEEVSDMFAFIARCLNVDWIP
Km [1]: 8.1 µM
Km [2]: 6.7 µM
Km [3]: 8.5 µM
Km [4]: 8.5 µM
Km [5]: 7 µM
